In experiment [1] the target is T1, Integrin alpha-V/beta-3 (Homo sapiens, UniProt P05106+P06756). Put plainly: Inhibition of integrin alpha-v/beta-3 mediated M21 cell adhesion to vitronectin with monoclonal antibody P1F6. Format: functional, cell-based. Summed up:
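M21 human melanoma cells were freshly harvested and plated on vitronectin-coated surfaces into serial inhibitor dilutions, with αvβ5-blocking mAb P1F6 present so attachment is αvβ3-dependent. Attached cells were counted after 1 h by lysosomal hexosaminidase. IC50 by curve fitting, mean of two independent determinations.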

The target in experiment [2] is T2, Integrin alpha-V/beta-5 (Homo sapiens, UniProt P06756+P18084). Put plainly: Inhibition of integrin alpha-v/beta-5 mediated UCLAP-3 cell adhesion on vitronectin. The experiment is classed as functional, cell-based. Put shortly: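 UCLAP-3 human lung adenocarcinoma cells attach to vitronectin exclusively via αvβ5. Freshly harvested cells were plated on vitronectin-coated surfaces into serial inhibitor dilutions. Attachment was measured at 1 h by lysosomal hexosaminidase cell count. IC50 by curve fitting, mean of two independent determinations.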
T2 sequence (P06756 31-889 limits assumed): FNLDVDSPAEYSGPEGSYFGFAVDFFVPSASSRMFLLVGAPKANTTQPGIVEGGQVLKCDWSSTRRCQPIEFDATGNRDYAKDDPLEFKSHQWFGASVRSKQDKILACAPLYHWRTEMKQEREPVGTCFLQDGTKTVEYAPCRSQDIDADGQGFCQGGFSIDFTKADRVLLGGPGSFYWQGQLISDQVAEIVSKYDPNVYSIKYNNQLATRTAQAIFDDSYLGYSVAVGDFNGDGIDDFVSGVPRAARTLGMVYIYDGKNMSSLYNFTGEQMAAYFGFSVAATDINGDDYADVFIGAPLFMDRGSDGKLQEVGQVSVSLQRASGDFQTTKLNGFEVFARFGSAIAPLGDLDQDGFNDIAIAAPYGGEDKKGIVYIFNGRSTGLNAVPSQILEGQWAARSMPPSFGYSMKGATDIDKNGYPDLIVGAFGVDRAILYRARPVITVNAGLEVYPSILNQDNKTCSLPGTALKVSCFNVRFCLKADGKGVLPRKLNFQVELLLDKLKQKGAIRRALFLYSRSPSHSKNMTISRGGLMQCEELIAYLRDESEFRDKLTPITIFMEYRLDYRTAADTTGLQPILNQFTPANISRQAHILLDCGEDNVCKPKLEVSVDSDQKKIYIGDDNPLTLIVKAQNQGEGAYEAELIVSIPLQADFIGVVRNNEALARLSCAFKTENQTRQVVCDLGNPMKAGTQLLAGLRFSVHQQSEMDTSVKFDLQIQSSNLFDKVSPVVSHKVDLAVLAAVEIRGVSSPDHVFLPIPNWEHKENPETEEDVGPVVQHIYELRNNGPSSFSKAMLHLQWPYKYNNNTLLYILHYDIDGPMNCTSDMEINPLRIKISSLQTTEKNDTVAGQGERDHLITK
T2 sequence (P06756 891-1048 limits assumed): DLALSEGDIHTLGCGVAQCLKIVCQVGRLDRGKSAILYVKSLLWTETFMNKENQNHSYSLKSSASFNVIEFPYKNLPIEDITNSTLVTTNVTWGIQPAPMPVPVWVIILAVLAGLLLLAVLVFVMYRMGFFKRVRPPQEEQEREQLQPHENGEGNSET
T2 sequence (P18084 24-799 limits assumed): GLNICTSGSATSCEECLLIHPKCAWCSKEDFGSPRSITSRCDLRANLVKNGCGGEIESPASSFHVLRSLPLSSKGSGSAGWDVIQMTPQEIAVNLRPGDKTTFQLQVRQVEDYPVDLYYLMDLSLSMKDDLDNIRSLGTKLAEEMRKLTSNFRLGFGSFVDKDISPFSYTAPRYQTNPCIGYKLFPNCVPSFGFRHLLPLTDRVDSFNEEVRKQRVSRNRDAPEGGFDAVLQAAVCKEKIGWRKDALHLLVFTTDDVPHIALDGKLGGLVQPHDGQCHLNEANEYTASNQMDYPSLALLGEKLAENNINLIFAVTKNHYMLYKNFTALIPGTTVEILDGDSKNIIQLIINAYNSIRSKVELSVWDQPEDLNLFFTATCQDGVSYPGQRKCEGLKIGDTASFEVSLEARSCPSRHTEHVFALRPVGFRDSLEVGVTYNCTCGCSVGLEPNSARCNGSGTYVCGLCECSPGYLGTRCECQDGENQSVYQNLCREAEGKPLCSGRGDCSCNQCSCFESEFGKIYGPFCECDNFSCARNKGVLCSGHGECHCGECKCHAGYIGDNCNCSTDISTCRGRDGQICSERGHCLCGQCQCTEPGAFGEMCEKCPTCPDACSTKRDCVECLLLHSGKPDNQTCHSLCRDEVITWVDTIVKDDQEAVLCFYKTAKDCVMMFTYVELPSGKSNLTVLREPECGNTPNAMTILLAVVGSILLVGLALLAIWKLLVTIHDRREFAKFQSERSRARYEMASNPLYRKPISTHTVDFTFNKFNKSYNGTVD

The target in experiment [3] is T3, Integrin alpha-V/beta-6 (Homo sapiens, UniProt P06756+P18564). Put plainly: Inhibition of integrin alpha-v/beta-6 mediated UCLAP-3 cell adhesion to fibronectin. The experiment is classed as functional, cell-based.
T3 sequence (P06756 31-889 limits assumed): as the sequence (P06756 31-889 limits assumed) above
T3 sequence (P06756 891-1048 limits assumed): as the sequence (P06756 891-1048 limits assumed) above
T3 sequence (P18564 22-788 limits assumed): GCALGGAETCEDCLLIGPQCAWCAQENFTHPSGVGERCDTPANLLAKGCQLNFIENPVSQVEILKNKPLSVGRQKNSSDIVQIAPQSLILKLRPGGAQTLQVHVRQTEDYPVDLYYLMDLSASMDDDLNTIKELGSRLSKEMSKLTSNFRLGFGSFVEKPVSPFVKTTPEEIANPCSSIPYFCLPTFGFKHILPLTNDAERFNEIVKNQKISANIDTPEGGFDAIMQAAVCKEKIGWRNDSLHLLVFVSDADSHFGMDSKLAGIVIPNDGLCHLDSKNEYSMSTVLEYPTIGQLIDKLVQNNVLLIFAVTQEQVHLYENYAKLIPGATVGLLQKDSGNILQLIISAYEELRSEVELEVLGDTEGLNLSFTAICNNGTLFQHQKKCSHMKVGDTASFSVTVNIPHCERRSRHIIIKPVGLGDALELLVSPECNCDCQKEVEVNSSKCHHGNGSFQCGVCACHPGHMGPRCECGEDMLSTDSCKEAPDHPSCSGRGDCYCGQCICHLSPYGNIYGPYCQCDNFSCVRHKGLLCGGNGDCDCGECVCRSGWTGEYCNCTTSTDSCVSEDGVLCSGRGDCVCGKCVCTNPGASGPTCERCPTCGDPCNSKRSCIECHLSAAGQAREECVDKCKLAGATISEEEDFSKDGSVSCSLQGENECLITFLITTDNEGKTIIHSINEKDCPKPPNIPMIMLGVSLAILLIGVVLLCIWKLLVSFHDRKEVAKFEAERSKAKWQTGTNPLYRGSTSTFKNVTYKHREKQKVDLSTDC
In experiment [4] the target is Integrin alpha-IIb/beta-3 (Homo sapiens, UniProt P05106+P08514). Put plainly: Inhibition of fibrinogen binding to human platelet glycoprotein alpha IIb beta3 integrin.
Chain of Integrin alpha-IIb/beta-3 (P05106 27-788 limits assumed): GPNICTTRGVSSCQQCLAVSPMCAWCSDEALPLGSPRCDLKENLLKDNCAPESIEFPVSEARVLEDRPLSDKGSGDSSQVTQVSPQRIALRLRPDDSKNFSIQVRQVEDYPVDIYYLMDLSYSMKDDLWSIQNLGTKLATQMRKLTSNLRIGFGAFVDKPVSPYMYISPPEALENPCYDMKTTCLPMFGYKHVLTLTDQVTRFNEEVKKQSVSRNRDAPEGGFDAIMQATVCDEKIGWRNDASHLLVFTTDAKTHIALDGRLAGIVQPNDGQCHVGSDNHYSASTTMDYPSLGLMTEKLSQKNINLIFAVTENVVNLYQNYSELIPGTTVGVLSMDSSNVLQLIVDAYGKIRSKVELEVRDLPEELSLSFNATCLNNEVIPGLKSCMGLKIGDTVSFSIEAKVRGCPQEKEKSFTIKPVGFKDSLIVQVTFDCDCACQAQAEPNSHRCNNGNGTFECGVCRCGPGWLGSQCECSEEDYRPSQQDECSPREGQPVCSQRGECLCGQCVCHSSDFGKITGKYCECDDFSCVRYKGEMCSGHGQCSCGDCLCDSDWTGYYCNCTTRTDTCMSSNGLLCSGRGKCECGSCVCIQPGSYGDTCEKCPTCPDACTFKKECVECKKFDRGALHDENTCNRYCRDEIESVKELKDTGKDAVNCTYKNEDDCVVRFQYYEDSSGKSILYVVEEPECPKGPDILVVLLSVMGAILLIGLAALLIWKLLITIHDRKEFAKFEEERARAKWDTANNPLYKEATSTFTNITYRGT
Chain of Integrin alpha-IIb/beta-3 (P08514 32-887 limits assumed): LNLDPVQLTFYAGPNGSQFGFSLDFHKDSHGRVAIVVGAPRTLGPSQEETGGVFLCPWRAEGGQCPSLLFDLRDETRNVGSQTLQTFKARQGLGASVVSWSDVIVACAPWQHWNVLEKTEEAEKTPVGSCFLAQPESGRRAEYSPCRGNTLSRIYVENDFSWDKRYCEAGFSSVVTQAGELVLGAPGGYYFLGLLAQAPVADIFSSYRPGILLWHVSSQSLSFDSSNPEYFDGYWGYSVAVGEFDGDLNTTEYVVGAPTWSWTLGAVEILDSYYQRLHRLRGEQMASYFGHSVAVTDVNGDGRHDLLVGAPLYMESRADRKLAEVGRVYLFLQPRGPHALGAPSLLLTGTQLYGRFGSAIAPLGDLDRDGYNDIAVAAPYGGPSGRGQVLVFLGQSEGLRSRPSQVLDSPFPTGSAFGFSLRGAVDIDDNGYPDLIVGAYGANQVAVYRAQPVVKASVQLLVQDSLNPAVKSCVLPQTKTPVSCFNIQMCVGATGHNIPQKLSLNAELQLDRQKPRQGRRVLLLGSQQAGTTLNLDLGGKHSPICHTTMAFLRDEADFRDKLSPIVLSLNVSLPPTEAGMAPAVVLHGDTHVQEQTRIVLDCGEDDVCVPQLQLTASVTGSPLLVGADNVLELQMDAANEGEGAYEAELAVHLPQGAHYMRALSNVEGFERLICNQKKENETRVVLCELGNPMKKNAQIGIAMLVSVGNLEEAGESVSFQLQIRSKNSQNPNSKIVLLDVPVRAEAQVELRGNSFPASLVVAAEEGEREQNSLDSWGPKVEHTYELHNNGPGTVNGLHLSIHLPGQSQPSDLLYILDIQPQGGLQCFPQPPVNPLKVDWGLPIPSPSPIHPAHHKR
Chain of Integrin alpha-IIb/beta-3 (P08514 891-1039 limits assumed): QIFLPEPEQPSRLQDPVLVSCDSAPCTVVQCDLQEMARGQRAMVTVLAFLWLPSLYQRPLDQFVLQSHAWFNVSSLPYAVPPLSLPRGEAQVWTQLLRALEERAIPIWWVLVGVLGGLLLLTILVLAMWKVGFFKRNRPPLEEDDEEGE
Experiment [5] has as its target T3, Integrin alpha-V/beta-6. Put plainly: Inhibition of fibronectin binding to recombinant human alphaV-beta6 integrin. The experiment is classed as protein-complex assay. Put shortly:
(§1)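 Isolated-integrin ELISA. Plates were coated by adsorption from neutral buffer with 1 µg mL^-1 integrin: recombinant human αvβ3, αvβ5 or αvβ6, or αIIbβ3 isolated from human platelets. The plate was blocked with BSA. Biotinylated ligand (1 µg mL^-1) was added with serial inhibitor dilutions: human serum vitronectin for αvβ3/αvβ5, fibronectin for αvβ6, fibrinogen for αIIbβ3. Bound biotin was detected with peroxidase anti-biotin and TMB.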

In experiment [6] the target is T2, Integrin alpha-V/beta-5. Put plainly: Inhibition of vitronectin binding to recombinant human alphaV-beta5 integrin. Format: protein-complex assay. Summed up:
as §1

For experiment [7], the target named is T1, Integrin alpha-V/beta-3. Put plainly: Inhibition of vitronectin binding to recombinant human alphaV-beta3 integrin. The experiment is classed as protein-complex assay. Put shortly: as §1

Each structure is given as a SMILES string. Bounds are passed on as bounds.

T1 sequence (P05106 27-788 limits assumed): as the sequence (P05106 27-788 limits assumed) above
T1 sequence (P06756 31-889 limits assumed): as the sequence (P06756 31-889 limits assumed) above
T1 sequence (P06756 891-1048 limits assumed): as the sequence (P06756 891-1048 limits assumed) above

Regarding `C[C@H]1C(=O)N[C@@H](CCCN=C(N)N)C(=O)NCC(=O)N[C@@H](CC(=O)O)C(=O)N[C@H](Cc2ccccc2)C(=O)N1C`, the IC50 stood at 3900 nM on Integrin alpha-V/beta-3 [1]; 1300 nM at Integrin alpha-V/beta-5 [2]; 37000 nM on Integrin alpha-V/beta-6 [3]; 6000 nM in experiment [4]; 2400 nM at Integrin alpha-V/beta-6 [5]; 662 nM on Integrin alpha-V/beta-5 [6].
With `O=C(O)CC(NC(=O)CNC(=O)CCCCNc1ccccn1)c1ccc(-c2ccccc2)cc1` (centres undefined), the IC50 at Integrin alpha-V/beta-3 [1] was 9500 nM; at Integrin alpha-V/beta-3 [7], 0.45 nM; against Integrin alpha-V/beta-5 [2] it was 26000 nM; against Integrin alpha-V/beta-6 [3], 100 nM; in experiment [4], 4050 nM; at Integrin alpha-V/beta-6 [5], 0.6 nM. Moreover, the IC50 on Integrin alpha-V/beta-5 [6] was determined as 2670 nM.
With `O=C(O)CC(NC(=O)CNC(=O)CCCNc1ccccn1)c1cccc([N+](=O)[O-])c1` (centres undefined), the IC50 came to 6900 nM against Integrin alpha-V/beta-3 [1]; 13 nM on Integrin alpha-V/beta-3 [7]; 1200 nM against Integrin alpha-V/beta-5 [2]; 90 nM on Integrin alpha-V/beta-6 [3]; 7300 nM in experiment [4]; 4 nM at Integrin alpha-V/beta-6 [5]. Further, the IC50 at Integrin alpha-V/beta-5 [6] was 42 nM.
Regarding `Cc1ccnc(NCCCCC(=O)NCC(=O)NC(CC(=O)O)c2cc(Cl)cc(Cl)c2)c1` (centres undefined), the IC50 is 16000 nM on Integrin alpha-V/beta-3 [1]; 53 nM on Integrin alpha-V/beta-3 [7]; 2000 nM at Integrin alpha-V/beta-5 [2]; 300 nM on Integrin alpha-V/beta-6 [3]; over 10000 nM in experiment [4]; 0.4 nM at Integrin alpha-V/beta-6 [5]. The IC50 on Integrin alpha-V/beta-5 [6] was found to be 350 nM.
With `Cc1ccnc(NCCCCC(=O)NNC(=O)CC(CC(=O)O)c2ccc(-c3ccccc3)cc2)c1` (centres undefined), the concentration for half-maximal inhibition (IC50) at Integrin alpha-V/beta-3 [1] was 970 nM; on Integrin alpha-V/beta-3 [7] it was 4 nM; against Integrin alpha-V/beta-5 [2] it was 24000 nM; at Integrin alpha-V/beta-6 [3], 3800 nM; in experiment [4], 3000 nM; at Integrin alpha-V/beta-6 [5], 53 nM. Further, the IC50 at Integrin alpha-V/beta-5 [6] was 8700 nM.
On to `Cc1ccnc(NCCCCC(=O)NNC(=O)NC(CC(=O)O)c2cc(Cl)cc(Cl)c2)c1` (centres undefined), for which the IC50 on Integrin alpha-V/beta-3 [1] is 12000 nM; on Integrin alpha-V/beta-3 [7] it was 64 nM; against Integrin alpha-V/beta-5 [2] it was 5000 nM; against Integrin alpha-V/beta-6 [3] it was 300 nM; in experiment [4], over 10000 nM; at Integrin alpha-V/beta-6 [5], 1.7 nM. Further, the IC50 on Integrin alpha-V/beta-5 [6] is 2500 nM.
As to `Cc1ccnc(NCCCC(=O)NCC(=O)NC(CC(=O)O)c2ccc(-c3cccc4ccccc34)cc2)c1` (centres undefined), the IC50 against Integrin alpha-V/beta-3 [1] was 3000 nM; at Integrin alpha-V/beta-3 [7] it was 8 nM; against Integrin alpha-V/beta-5 [2], 20000 nM; at Integrin alpha-V/beta-6 [3], 200 nM; in experiment [4], 4230 nM; at Integrin alpha-V/beta-6 [5] it was 0.04 nM. Also, the IC50 on Integrin alpha-V/beta-5 [6] turned out to be 5170 nM.
As for `N=C(N)NCCCCC(=O)NNC(=O)NC(CC(=O)O)c1ccccc1` (centres undefined), the IC50 against Integrin alpha-V/beta-3 [1] was over 50000 nM; on Integrin alpha-V/beta-5 [2] it was 43000 nM; against Integrin alpha-V/beta-6 [3], 9600 nM; on Integrin alpha-V/beta-6 [5], 460 nM; on Integrin alpha-V/beta-5 [6], 26 nM.
On to `Cc1ccnc(NCCCCC(=O)NNC(=O)CC(CC(=O)O)c2cc(Cl)cc(Cl)c2)c1` (centres undefined), for which the IC50 is 20000 nM against Integrin alpha-V/beta-3 [1]; 6 nM at Integrin alpha-V/beta-3 [7]; 18000 nM against Integrin alpha-V/beta-5 [2]; 1600 nM against Integrin alpha-V/beta-6 [3]; over 10000 nM in experiment [4]; 44 nM at Integrin alpha-V/beta-6 [5]. Besides, at Integrin alpha-V/beta-5 [6], the 50% inhibitory concentration (IC50) was 5700 nM.
As to `Cc1ccnc(NCCCCCCC(=O)NC(CC(=O)O)c2cccc([N+](=O)[O-])c2)c1` (centres undefined), the IC50 against Integrin alpha-V/beta-3 [1] is over 50000 nM; on Integrin alpha-V/beta-3 [7], 53 nM; at Integrin alpha-V/beta-5 [2], 21000 nM; against Integrin alpha-V/beta-6 [3] it was 2100 nM; in experiment [4], 580 nM; on Integrin alpha-V/beta-6 [5] it was 61 nM. Also, the concentration for half-maximal inhibition (IC50) at Integrin alpha-V/beta-5 [6] is 1600 nM.
As to `Cc1ccnc(NCCCC(=O)NCC(=O)NC(CC(=O)O)c2cccc(OC(F)(F)F)c2)c1` (centres undefined), the IC50 against Integrin alpha-V/beta-3 [1] was 24000 nM; on Integrin alpha-V/beta-3 [7], 14 nM; on Integrin alpha-V/beta-5 [2], 27000 nM; against Integrin alpha-V/beta-6 [3] it was 30 nM; in experiment [4], over 10000 nM; on Integrin alpha-V/beta-6 [5], 0.15 nM. In addition, the IC50 on Integrin alpha-V/beta-5 [6] came to 39 nM.

For the origin of these results see ChEMBL document CHEMBL1135730, “Nanomolar small molecule inhibitors for alphav(beta)6, alphav(beta)5, and alphav(beta)3 integrins” (J Med Chem, 2002).
